Consider one compound from ChEMBL document CHEMBL4390691, “Discovery of 1,3-dihydro-2H-imidazo[4,5-c]quinolin-2-ones based novel, potent and PI3Kδ selective inhibitors” (Bioorg Med Chem Lett, 2019).

In general, Cmax refers to the maximum level reached in the sampled fluid or tissue. As a reminder, the inhibition is the relative decrease from the control value, in per cent. A lower inhibition goes with a response near the control. The inhibition in vivo is how much of the control response was suppressed. The term half-life denotes the time in which the quantity being followed falls by half. The term IC50 denotes the concentration at which inhibition is half-maximal. As usually defined, the bioavailability is dose-corrected exposure relative to a reference, in per cent. A low value points to poor availability. By AUC is commonly meant the area under the concentration-time curve, a measure of exposure. One may read the clearance as the volume of plasma or blood freed of the substance per unit of time. The low end stands for a low capacity for elimination, the high end for a high capacity for elimination.

Data set [1] is described as follows: Cmax in C57BL/6J mouse at 3 mg/kg, po measured up to 30 hrs by LC-MS/MS analysis. As to conditions: in vivo. The arrangement: dose 3 mg/kg, route oral. It is filed as ADME, organism-based. An outline of the steps: (§1)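 Male C57BL/6J mice (n = 6) received single doses of 3 mg/kg po or 1 mg/kg iv. Plasma concentrations were measured by LC-MS. Values are mean ± SD. Oral bioavailability (%F) was calculated from the ratio to iv AUC.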

The target in data set [2] is CYP3A4 (Homo sapiens, UniProt P08684). The data set can be described thus: Inhibition of CYP3A4 in human liver microsomes at 10 uM using testosterone/dextromethorphan as probe substrate measured after 10 mins relative to control. In kind it is ADME. (Liver microsomes are vesicles of endoplasmic reticulum, rich in cytochrome P450 enzymes.)
CYP3A4, sequence (P08684 whole entry): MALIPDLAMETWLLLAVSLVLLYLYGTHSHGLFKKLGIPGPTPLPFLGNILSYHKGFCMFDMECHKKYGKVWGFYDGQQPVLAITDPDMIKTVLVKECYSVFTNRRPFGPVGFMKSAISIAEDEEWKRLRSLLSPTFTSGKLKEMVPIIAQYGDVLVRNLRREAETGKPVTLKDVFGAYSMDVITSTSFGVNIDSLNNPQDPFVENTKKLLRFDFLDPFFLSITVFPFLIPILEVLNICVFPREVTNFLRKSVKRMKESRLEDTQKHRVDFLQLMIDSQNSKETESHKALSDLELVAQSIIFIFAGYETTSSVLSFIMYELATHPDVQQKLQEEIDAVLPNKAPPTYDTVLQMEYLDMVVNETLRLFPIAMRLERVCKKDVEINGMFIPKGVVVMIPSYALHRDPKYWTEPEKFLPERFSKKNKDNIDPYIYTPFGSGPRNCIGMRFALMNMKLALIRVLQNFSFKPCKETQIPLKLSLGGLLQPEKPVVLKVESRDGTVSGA
Data set [3] relates to TMD8. The data set can be described thus: Antitumor activity against human TMD8 cells xenografted in SCID mouse assessed as decrease in tumor volume at 30 mg/kg/day, po QD for 16 days and measured every alternate day. In kind it is functional. As to conditions: 384 h. An outline of the steps:
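Male SCID mice were inoculated with TMD-8 cells. Oral doses of 3, 10 and 30 mg/kg/day were given. The efficacy endpoint was inhibition of tumor volume relative to the vehicle (untreated) group.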
For orientation: A xenograft is tissue or cells of one species grown in another, often human tumour cells in immunodeficient mice.

Data set [4] is described as follows: Protein binding in DBA1/J mouse plasma. In kind it is ADME, cell-free. The following applies: read-out: PPB (converted).
The nature of data set [5]: Half life in C57BL/6J mouse at 3 mg/kg, po measured up to 30 hrs by LC-MS/MS analysis. It is filed as ADME, organism-based. The following applies: in vivo. In a few lines:
as §1

The target of data set [6] is Phosphatidylinositol 4,5-bisphosphate 3-kinase catalytic subunit beta isoform (Homo sapiens, UniProt P42338). As to the kind of experiment: Inhibition of human PI3Kbeta using PIP2 as substrate after 1 hr.
Phosphatidylinositol 4,5-bisphosphate 3-kinase catalytic subunit beta isoform, sequence (P42338 whole entry, canonical isoform): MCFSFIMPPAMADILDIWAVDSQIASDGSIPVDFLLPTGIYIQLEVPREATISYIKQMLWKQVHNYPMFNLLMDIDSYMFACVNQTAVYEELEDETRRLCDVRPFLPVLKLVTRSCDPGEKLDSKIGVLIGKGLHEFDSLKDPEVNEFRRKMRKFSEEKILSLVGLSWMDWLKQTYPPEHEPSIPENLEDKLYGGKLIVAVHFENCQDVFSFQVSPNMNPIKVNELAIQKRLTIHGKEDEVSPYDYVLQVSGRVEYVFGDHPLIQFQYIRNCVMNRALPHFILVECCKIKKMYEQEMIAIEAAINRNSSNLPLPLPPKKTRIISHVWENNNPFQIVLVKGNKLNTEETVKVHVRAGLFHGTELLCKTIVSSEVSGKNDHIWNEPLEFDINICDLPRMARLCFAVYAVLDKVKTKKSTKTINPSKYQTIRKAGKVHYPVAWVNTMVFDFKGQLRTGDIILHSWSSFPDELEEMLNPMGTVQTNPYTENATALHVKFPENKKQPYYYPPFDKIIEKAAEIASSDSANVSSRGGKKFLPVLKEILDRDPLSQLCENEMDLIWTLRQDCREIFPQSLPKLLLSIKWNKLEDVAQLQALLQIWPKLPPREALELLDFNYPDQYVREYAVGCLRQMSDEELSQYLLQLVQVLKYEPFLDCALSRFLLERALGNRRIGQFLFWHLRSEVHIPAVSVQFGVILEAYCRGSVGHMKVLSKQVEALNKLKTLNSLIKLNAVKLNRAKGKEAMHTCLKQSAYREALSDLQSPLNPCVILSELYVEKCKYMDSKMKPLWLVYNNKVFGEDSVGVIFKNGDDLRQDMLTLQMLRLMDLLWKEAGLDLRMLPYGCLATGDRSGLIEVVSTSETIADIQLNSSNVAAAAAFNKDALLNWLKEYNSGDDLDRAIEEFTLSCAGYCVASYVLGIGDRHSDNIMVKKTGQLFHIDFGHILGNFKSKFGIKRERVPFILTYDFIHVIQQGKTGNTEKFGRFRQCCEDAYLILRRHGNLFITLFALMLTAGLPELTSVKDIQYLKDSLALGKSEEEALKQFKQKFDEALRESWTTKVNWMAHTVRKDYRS
For data set [7], the target named is Voltage-gated inwardly rectifying potassium channel KCNH2 (Homo sapiens, UniProt Q12809). The data set can be described thus: Inhibition of human ERG.
Voltage-gated inwardly rectifying potassium channel KCNH2, sequence (Q12809 whole entry): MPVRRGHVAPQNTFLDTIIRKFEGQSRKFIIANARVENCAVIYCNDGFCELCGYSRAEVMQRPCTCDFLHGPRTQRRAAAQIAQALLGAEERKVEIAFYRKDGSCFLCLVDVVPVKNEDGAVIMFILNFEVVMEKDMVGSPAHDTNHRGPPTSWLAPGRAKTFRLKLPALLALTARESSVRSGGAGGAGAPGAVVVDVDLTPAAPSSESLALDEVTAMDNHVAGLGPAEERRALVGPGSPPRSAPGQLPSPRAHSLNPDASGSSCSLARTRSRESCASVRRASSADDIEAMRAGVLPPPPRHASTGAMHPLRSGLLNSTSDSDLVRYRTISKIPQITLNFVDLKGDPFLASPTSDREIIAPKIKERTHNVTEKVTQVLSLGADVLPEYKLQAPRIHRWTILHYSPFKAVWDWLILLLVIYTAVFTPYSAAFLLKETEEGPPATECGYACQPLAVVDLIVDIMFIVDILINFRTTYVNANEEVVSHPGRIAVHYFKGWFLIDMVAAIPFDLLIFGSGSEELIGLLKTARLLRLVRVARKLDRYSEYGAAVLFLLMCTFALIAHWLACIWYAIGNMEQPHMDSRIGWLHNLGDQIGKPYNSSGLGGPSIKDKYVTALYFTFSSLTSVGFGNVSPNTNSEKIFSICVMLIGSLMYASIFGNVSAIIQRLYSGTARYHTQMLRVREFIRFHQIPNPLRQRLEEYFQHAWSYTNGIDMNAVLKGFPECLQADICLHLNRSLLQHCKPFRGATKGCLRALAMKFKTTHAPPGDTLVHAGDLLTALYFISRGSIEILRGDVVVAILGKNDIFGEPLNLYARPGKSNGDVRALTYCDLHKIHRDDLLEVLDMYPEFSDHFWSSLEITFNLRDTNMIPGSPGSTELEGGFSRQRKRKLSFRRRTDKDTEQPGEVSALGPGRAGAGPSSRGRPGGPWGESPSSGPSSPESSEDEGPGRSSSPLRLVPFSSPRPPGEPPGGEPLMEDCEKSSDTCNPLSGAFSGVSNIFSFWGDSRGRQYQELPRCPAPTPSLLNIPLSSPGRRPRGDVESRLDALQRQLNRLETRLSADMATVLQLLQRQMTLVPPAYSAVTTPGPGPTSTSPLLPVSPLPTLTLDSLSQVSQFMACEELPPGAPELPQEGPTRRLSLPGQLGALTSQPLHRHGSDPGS
Data set [8] is filed under the species Homo sapiens. The data set can be described thus: Selectivity ratio of IC50 for human PI3Kalpha to IC50 for human PI3Kdelta. An outline of the steps:
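IC50s for the PI3K α, β, γ and δ isoforms came from a commercial PI3K inhibitory activity assay kit. Each IC50 is the mean of at least two experiments. The ratio is the α, β or γ IC50 divided by the δ IC50.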

Data set [9] deals with TMD8. The data set can be described thus: Antiproliferative activity against human TMD8 cells. In kind it is functional, cell-based.
Data set [10] addresses T1, CYP1A2 (Homo sapiens, UniProt P05177).
T1 sequence (P05177 whole entry): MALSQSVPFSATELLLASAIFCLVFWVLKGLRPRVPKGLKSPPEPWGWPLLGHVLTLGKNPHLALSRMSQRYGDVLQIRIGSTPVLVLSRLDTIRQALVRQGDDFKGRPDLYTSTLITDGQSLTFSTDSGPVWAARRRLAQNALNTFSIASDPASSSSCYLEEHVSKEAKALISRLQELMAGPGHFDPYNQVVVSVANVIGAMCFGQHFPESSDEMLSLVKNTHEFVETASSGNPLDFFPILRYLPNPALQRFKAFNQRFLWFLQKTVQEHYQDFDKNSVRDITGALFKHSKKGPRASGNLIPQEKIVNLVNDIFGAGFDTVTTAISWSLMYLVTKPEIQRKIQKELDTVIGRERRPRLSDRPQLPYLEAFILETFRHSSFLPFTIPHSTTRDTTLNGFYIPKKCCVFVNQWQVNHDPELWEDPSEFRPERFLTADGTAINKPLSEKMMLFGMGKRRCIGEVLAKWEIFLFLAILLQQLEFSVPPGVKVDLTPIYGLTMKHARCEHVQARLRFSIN
The data set can be described thus: Inhibition of CYP1A2 in human liver microsomes at 10 uM using testosterone/dextromethorphan as probe substrate measured after 10 mins relative to control. In kind it is ADME.

Data set [11] deals with T2, CYP2C8 (Homo sapiens, UniProt P10632).
T2 sequence (P10632 whole entry): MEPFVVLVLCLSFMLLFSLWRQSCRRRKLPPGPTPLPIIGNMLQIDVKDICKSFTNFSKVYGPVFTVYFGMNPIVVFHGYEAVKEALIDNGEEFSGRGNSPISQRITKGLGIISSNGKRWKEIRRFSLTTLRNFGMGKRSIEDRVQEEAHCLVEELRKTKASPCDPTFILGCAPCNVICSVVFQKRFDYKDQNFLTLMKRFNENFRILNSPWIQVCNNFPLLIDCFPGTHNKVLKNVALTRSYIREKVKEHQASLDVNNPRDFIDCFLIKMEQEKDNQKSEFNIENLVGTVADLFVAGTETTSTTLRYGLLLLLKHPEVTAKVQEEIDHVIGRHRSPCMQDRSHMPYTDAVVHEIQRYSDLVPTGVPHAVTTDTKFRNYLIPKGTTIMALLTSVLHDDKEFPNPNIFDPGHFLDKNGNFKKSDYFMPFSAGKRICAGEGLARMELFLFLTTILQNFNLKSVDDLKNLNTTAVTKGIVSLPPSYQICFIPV
The data set can be described thus: Inhibition of CYP2C8 in human liver microsomes at 10 uM using testosterone/dextromethorphan as probe substrate measured after 10 mins relative to control. In kind it is ADME.

In data set [12] the target is Serine/threonine-protein kinase mTOR (Homo sapiens, UniProt P42345). The data set can be described thus: Inhibition of mTOR (unknown origin) assessed as reduction in p70S6K phosphorylation.
Data set [13] can be described thus: Oral bioavailability in C57BL/6J mouse at 3 mg/kg measured up to 30 hrs by LC-MS/MS analysis. In kind it is ADME, organism-based. As to conditions: in vivo. An outline of the steps:
as §1

Data set [14] is described as follows: AUC (0 to infinity) in C57BL/6J mouse 3 mg/kg, po measured up to 30 hrs by LC-MS/MS analysis. It is filed as ADME, organism-based. Also noted: dose 3 mg/kg, route oral, time infinity. The following applies: in vivo. An outline of the steps:
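Single-dose PK in male C57BL/6J mice (n = 6), dosed 1 mg/kg iv or 3 mg/kg orally. Plasma drug levels were measured by LC-MS, and PK parameters (Tmax, Cmax, t1/2, Cl, AUC, %F) were derived. Values are given as mean ± SD. Oral bioavailability was calculated against the iv AUC.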

A short description of data set [15]: Clearance in C57BL/6J mouse at 1 mg/kg, iv measured up to 30 hrs by LC-MS/MS analysis. As to conditions: in vivo. In kind it is ADME, organism-based. An outline of the steps:
as §1

Data set [16] addresses CYP2C19 (Homo sapiens, UniProt P33261). The data set can be described thus: Inhibition of CYP2C19 in human liver microsomes at 10 uM using testosterone/dextromethorphan as probe substrate measured after 10 mins relative to control. In kind it is ADME.
Data set [17] deals with CYP2C9 (Homo sapiens, UniProt P11712). The data set can be described thus: Inhibition of CYP2C9 in human liver microsomes at 10 uM using testosterone/dextromethorphan as probe substrate measured after 10 mins relative to control. It is filed as ADME.
CYP2C9, sequence (P11712 whole entry): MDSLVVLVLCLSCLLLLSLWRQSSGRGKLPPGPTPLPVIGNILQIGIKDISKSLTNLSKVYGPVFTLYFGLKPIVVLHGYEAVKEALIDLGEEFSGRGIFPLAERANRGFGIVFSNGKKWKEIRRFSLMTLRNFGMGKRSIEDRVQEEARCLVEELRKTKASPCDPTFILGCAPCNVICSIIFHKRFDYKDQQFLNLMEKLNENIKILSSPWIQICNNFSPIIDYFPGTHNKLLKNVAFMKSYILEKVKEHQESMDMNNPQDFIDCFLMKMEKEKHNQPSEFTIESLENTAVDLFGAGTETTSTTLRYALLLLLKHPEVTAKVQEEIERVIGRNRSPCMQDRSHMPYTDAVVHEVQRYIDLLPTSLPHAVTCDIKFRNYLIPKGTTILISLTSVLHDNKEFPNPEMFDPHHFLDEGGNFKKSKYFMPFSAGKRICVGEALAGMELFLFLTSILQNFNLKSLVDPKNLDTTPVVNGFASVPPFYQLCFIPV

Structures are written as SMILES. Some results are limits rather than exact numbers.

CYP2C19, sequence (P33261 whole entry): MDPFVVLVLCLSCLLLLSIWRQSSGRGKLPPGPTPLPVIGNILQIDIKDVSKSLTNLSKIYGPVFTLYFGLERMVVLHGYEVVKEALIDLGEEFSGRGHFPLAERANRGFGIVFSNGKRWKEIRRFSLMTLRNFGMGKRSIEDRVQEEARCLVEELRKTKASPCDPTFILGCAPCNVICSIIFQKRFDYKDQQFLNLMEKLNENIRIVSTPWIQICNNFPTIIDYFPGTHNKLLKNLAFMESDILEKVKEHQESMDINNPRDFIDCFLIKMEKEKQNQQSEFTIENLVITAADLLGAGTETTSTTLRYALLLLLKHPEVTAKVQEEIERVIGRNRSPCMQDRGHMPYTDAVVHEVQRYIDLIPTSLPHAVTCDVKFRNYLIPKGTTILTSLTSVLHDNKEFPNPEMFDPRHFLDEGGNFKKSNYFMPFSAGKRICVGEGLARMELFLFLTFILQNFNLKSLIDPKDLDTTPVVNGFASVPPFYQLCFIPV

With `COc1ccc(Cn2c(=O)n(C)c3c4cc(-c5cnc(OC)c(NS(C)(=O)=O)c5)ccc4ncc32)cc1`, in [1], the Cmax is 1280 ng/mL. Moreover, the inhibition at 10 min, 10 µM in [2], in data set [10], in [11], in data set [16] and in data set [17] was less than 10% throughout. The inhibition in vivo at 30 mg/kg/day in data set [3] stood at 100%. Further, the fraction unbound in data set [4] is 0.11. The half-life in data set [5] is 3.48 h. Further, the concentration for half-maximal inhibition (IC50) in [6] is 589 nM; in data set [7], greater than 30000 nM; in [9], 340 nM; in data set [12], greater than 1000 nM. For the same compound, the Ratio IC50 in data set [8] amounted to 469. In data set [13], this compound registered a bioavailability of 68.9%. Besides, the AUC in data set [14] is 3830 ng·h/mL. The same compound gave a clearance in [15] of 8.24 mL/min/kg.
